Assay results reported in ChEMBL document CHEMBL4321880 (J Med Chem, 2020).

Tests used:
CYP3A5 = CYP3A5 (Homo sapiens, UniProt P20815); experiment: Inhibition of human recombinant CYP3A5 expressed in supersomes assessed as decrease in formation of D-luciferin using luciferin-IPA as substrate incubated for 10 mins in presence of NADPH by P450-Glo luminescence assay; settings: probe luciferin-IPA
Cytochrome P450 3A4 [1] = target: T1, Cytochrome P450 3A4 (Homo sapiens, UniProt P08684); experiment: Inhibition of CYP3A4 in human liver microsomes assessed as formation of 6-beta-hydroxytestosterone at 1.85 uM using testosterone as substrate incubated for 10 mins in presence of NADPH by LC-MS/MS analysis; format: ADME
Outline: (§1)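 Pooled human liver microsomes with 2 mM NADPH in 100 mM KPO4 pH 7.4, 5 mM MgCl2, 37 °C, technical triplicate, final DMSO 0.2%. Probe (substrate, level, protein, time): 1A2 tacrine 5 μM, 0.2 mg/mL, 10 min; 2B6 bupropion 100 μM, 0.25 mg/mL, 10 min; 2C8 amodiaquine 5 μM, 0.25 mg/mL, 10 min; 2C9 tolbutamide 100 μM, 0.5 mg/mL, 15 min; 2C19 mephenytoin 100 μM, 0.25 mg/mL, 60 min; 2D6 dextromethorphan 5 μM, 0.5 mg/mL, 10 min; 3A4 midazolam 2.5 μM or testosterone 50 μM, 0.25 mg/mL, 10 min. Methanol quench, metabolites measured by LC-MS/MS.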

Cytochrome P450 2C19 = Cytochrome P450 2C19 (Homo sapiens, UniProt P33261); experiment: Inhibition of CYP2C19 in human liver microsomes assessed as formation of 4-hydroxymephenytoin at 1.85 uM using mephenytoin as substrate incubated for 60 mins in presence of NADPH by LC-MS/MS analysis; format: ADME; settings: 1 h; outline: as §1
Cytochrome P450 3A4 [2] = target: T1, Cytochrome P450 3A4; experiment: Binding affinity to His-tagged CYP3A4 (unknown origin) expressed in Escherichia coli DH5alpha assessed as retention of axial water ligand with ligand free LS with no new HS formation by EPR spectroscopy; format: ADME; settings: buffer
Outline: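 Continuous-wave X-band EPR of the purified recombinant ligand-free enzyme and of its ligand complex. Ferric heme spin state (LS vs HS) assigned from g-values.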

Cytochrome P450 2C8 = target: T2, Cytochrome P450 2C8 (Homo sapiens, UniProt P10632); experiment: Inhibition of CYP2C8 in human liver microsomes assessed as formation of desethylamodiaquine at 1.85 uM using amodiaquine as substrate incubated for 10 mins in presence of NADPH by LC-MS/MS analysis; format: ADME; outline: as §1
T2 sequence (P10632 whole entry): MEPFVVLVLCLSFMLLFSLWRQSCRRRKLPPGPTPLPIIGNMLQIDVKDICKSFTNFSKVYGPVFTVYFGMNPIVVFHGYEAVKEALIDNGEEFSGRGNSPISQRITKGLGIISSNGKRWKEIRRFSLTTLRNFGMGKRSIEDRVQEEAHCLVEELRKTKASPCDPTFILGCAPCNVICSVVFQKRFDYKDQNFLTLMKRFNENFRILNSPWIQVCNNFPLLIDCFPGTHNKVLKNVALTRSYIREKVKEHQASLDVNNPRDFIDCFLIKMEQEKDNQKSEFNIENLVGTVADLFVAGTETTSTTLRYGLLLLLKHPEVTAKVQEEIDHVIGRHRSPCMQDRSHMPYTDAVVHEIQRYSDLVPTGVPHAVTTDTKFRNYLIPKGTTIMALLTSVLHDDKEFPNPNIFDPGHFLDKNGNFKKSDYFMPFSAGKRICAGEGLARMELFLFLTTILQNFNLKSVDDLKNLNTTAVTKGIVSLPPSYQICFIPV

ASPC1 [3] = experiment: Cytotoxicity against doxycycline-induced CYP3A5 overexpressing wild type human AsPC1 cells assessed as cell growth; format: ADME, cell-based
Outline: (§2)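 Cells seeded at 10,000/well. Dox-inducible lines were induced with 100 ng/mL doxycycline, then treated 24 h later with compound at 16 two-fold dilutions (0.0003–10 μM) plus 5 μM midazolam, in 0.66% DMSO final, for 24 h. Phase-contrast confluence imaging followed. Values were normalized to six 0.66% DMSO replicates and fitted with a three-parameter log(inhibitor) vs response curve.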

Cytochrome P450 3A5 [4] = target: T3, Cytochrome P450 3A5 (Homo sapiens, UniProt P20815); experiment: Binding affinity to His-tagged CYP3A5 (unknown origin) expressed in Escherichia coli DH5alpha assessed as five-coordinate HS ferric heme iron state formation with displacement of distal water ligand by EPR spectroscopy
Outline: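 Continuous-wave X-band EPR of purified recombinant enzyme, alone and in complex with ligand. Spectra were compared against the ligand-free form.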

ASPC1 [5] = experiment: Cytotoxicity against lentiviral pLVX-TRE3G-ZsGreen1-CYP3A5 transduced wild type human AsPC1 cells overexpressing CYP3A5 assessed as cell growth; format: ADME, cell-based; outline: as §2
ASPC1 [6] = experiment: Cytotoxicity against CRISPR/Cas9-mediated CYP3A5 knock-out and doxycycline-induced CYP3A4 overexpressing human AsPC1 cells assessed as cell growth; format: ADME, cell-based; outline: as §2
ASPC1 [7] = experiment: Cytotoxicity against CRISPR/Cas9-mediated CYP3A5 knock-out and doxycycline-induced CYP3A5 overexpressing human AsPC1 cells assessed as cell growth; format: ADME, cell-based; outline: as §2
ASPC1 [8] = experiment: Cytotoxicity against CRISPR/Cas9-mediated CYP3A5 knock-out and lentiviral pLVX-TRE3G-ZsGreen1-CYP3A5 transduced human AsPC1 cells overexpressing CYP3A5 assessed as cell growth; format: ADME, cell-based; outline: as §2
Cytochrome P450 3A5 [9] = target: T3, Cytochrome P450 3A5; experiment: Binding affinity to heme in His-tagged CYP3A5 (unknown origin) expressed in Escherichia coli DH5alpha assessed as formation of five-coordinate ferric heme iron by measuring type 1 Soret shift from 417 nm (low spin) to 395 nm (high spin) by UV-vis spectrophotometric titration analysis
Outline: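 Purified recombinant His-tagged CYP3A5 titrated with successive ligand additions until heme absorbance stopped changing. The ligand-free spectrum was subtracted to give difference spectra. Peak-minus-trough values were plotted against ligand concentration and fitted to a binding equation for Kd. Wavelength pairs: ΔA 386–418 nm for the type I shift; ΔA 432–410 nm for the type II shift.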

Cytochrome P450 2D6 = Cytochrome P450 2D6 (Homo sapiens, UniProt P10635); experiment: Inhibition of CYP2D6 in human liver microsomes at 1.85 uM using dextromethorphan as substrate incubated for 10 mins in presence of NADPH by LC-MS/MS analysis; format: ADME; outline: as §1
Cytochrome P450 2D6, sequence (P10635 whole entry): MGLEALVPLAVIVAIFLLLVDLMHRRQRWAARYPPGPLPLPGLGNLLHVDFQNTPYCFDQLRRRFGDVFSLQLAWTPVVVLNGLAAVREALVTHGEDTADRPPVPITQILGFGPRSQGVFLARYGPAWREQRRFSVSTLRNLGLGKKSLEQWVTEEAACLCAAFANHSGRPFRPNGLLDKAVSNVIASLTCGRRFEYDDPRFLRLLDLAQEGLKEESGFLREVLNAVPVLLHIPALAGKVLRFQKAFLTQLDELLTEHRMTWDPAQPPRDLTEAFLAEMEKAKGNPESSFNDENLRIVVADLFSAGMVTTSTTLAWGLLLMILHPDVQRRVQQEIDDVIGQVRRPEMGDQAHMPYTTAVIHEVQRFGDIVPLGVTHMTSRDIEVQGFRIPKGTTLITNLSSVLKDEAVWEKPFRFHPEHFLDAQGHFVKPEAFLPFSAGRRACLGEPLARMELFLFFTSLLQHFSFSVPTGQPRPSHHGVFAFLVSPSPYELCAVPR

T1 sequence (P08684 whole entry): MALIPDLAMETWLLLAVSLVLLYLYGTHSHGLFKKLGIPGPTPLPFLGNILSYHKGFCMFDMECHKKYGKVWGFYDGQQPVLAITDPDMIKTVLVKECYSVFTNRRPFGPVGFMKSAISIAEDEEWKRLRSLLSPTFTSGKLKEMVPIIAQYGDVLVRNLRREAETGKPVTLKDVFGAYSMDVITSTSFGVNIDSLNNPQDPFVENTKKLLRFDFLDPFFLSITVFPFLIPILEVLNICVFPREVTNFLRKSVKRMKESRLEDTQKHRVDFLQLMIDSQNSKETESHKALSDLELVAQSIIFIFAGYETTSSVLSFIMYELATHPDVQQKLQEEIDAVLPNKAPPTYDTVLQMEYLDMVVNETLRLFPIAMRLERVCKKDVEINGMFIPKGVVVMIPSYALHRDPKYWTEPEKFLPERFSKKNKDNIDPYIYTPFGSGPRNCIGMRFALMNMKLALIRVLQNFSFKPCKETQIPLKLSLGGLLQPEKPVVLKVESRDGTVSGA
T3 sequence (P20815 whole entry): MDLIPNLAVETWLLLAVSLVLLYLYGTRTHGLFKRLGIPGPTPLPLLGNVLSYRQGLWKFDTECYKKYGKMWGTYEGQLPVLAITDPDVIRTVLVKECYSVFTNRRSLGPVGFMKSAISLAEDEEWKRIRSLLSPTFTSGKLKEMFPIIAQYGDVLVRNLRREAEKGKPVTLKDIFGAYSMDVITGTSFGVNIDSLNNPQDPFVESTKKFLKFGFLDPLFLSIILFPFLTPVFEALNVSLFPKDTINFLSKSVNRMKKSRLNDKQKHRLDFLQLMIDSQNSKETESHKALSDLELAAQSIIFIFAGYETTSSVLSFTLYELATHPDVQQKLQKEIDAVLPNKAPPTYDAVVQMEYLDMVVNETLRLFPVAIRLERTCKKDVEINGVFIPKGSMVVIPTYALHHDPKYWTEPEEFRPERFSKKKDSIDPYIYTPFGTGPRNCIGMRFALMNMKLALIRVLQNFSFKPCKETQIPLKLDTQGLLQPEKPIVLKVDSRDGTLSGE
CYP3A5, sequence (P20815 whole entry): as above
Cytochrome P450 2C19, sequence (P33261 whole entry): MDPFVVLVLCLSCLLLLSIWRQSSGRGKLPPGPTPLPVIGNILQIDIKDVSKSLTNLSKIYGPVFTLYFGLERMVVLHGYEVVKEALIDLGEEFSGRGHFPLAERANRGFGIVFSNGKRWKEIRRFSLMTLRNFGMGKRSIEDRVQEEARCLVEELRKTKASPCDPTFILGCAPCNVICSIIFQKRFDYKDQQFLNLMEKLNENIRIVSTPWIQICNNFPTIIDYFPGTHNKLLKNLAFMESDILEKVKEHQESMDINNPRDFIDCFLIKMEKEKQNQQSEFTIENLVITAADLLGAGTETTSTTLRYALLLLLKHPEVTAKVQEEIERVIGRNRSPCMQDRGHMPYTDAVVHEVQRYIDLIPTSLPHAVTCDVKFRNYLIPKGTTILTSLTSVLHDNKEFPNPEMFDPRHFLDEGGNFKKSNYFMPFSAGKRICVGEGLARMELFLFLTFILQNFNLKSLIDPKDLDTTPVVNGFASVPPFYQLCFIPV

Which IC90 at 10 min (CYP3A5) does the source give for `CCC(=O)O[C@]1(C(=O)CCl)[C@@H](C)C[C@H]2[C@@H]3CCC4=CC(=O)C=C[C@]4(C)[C@@]3(F)[C@@H](O)C[C@@]21C` [CLOBETASOL PROPIONATE] here?
Its IC90 at 10 min is 1800 nM.

And the “inhibition (INH)” value (Cytochrome P450 3A4 [1])?
The value was “Not Active”.

What about the “inhibition (INH)” value (Cytochrome P450 2C19) of the same molecule?
The value was “Not Active”.

What about the Activity (Cytochrome P450 3A4 [2]) of the same molecule?
Its Activity is “Not Active”.

And the “inhibition (INH)” value (Cytochrome P450 2C8)?
Its value is “Not Active”.

What about the Activity (ASPC1 [3]) of the same molecule?
The Activity was “Non-Toxic”.

What about the Activity (Cytochrome P450 3A5 [4]) of the same molecule?
Its Activity is “Active”.

What about the Activity (ASPC1 [5]) of the same molecule?
The Activity was “Non-Toxic”.

What about the Activity (ASPC1 [6]) of the same molecule?
Its Activity is “Non-Toxic”.

What about the Activity (ASPC1 [7]) of the same molecule?
The Activity was “Non-Toxic”.

What about the Activity (ASPC1 [8]) of the same molecule?
Its Activity is “Non-Toxic”.

And the Activity (Cytochrome P450 3A5 [9])?
The Activity was “Active”.

What about the “inhibition (INH)” value (Cytochrome P450 2D6) of the same molecule?
The value was “Not Active”.
